Results on 17 compounds are retold here after ChEMBL document CHEMBL3351372, “Structure-Based Drug Design of Novel Potent and Selective Tetrahydropyrazolo[1,5-a]pyrazines as ATR Inhibitors” (ACS Med Chem Lett, 2015).

In data set [1] the test system is Liver microsome. Put plainly: Metabolic stability in human liver microsomes assessed as level of GSH adduct after 60 mins at 10 uM by GSH trapping assay. The following applies: 1 h. A general note: Liver microsomes are vesicles of endoplasmic reticulum, rich in cytochrome P450 enzymes.
The nature of data set [2]: Solubility of the compound in PBS buffer at pH 7 by miniaturized shake flask equilibrium solubility assay.
Data set [3] has as its target Phosphatidylinositol 4,5-bisphosphate 3-kinase catalytic subunit alpha isoform (Homo sapiens, UniProt P42336). Put plainly: Inhibition of PI3Kalpha (unknown origin).
The target in data set [4] is Serine/threonine-protein kinase ATR (Homo sapiens, UniProt Q13535). Put plainly: Inhibition of ATR (unknown origin) using Avi-tagged protein substrate by alphascreen assay.
Data set [5] deals with DNA-dependent protein kinase catalytic subunit (Homo sapiens, UniProt P78527).
The target in data set [6] is Serine/threonine-protein kinase mTOR (Homo sapiens, UniProt P42345). The data set is described as follows: Inhibition of mTOR (unknown origin) by alphascreen SureFire p70 S6K (p-Thr389) assay. The method, boiled down: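 They were treated with compound for 1 h under the same conditions. The read-out was p70 S6K phospho-Thr389.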
On the technique in general: Bead proximity is the source of the signal in Alpha formats.

In data set [7] the target is Serine-protein kinase ATM (Homo sapiens, UniProt Q13315). The data set is described as follows: Inhibition of ATM (unknown origin) using p53-Q10-K17 peptide substrate by alphascreen assay.
Data set [8] deals with Cytochrome P450 3A4 (Homo sapiens, UniProt P08684). Put plainly: Time dependent inhibition of CYP3A4 in human liver microsomes using midazolam as substrate assessed as ratio of Kinact to Ki preincubated for 0 to 30 mins followed by NADPH addition in phosphate buffer at 50 uM. It counts as ADME. The gist of the method: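 Compound was preincubated with human liver microsomes (0.5 mg/mL) in 100 mM phosphate buffer with 1 mM NADPH for 0, 5, 15 and 30 min, testing 50 μM plus serial dilutions. The mix was diluted 20-fold and incubated with 20 μM midazolam to measure residual CYP3A4 activity. Activity versus preincubation time gave the kinetic TDI parameters.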

Data set [9] in a line: Inhibition of CHK1 in HeLa S3 cells assessed as inhibition of phosphorylation at ser345 by AlphaScreen SureFire CHK1 (p-Ser345) assay.
A short description of data set [10]: Half life in rat at 2.5 mg/kg. It counts as ADME, organism-based. The following applies: in vivo. Also noted: dose 2.5 mg/kg.
Data set [11] in a line: Apparent permeability across apical to basolateral side in human Caco2 cells at pH 7.4. As to conditions: Caco-2, pH 7.4. (In general: Caco-2 monolayers are a common model of the intestinal barrier.)
Data set [12] can be described thus: Clearance in rat at 2.5 mg/kg. It counts as ADME, organism-based. More on the design: dose 2.5 mg/kg. As to conditions: in vivo; call rule not given here.
Data set [13] in a line: Octanol-water distribution coefficient, log D of the compound with pH 7.4 PBS buffer.
Data set [14] can be described thus: Volume of distribution at steady state in rat at 2.5 mg/kg. More on the design: dose 2.5 mg/kg. It counts as ADME, organism-based. As to conditions: in vivo, read-out: Vdss.
The nature of data set [15]: Oral bioavailability in rat at 2.5 mg/kg. It counts as ADME, organism-based. The following applies: in vivo.
Data set [16] concerns the target Voltage-gated inwardly rectifying potassium channel KCNH2 (Homo sapiens, UniProt Q12809). Put plainly: Inhibition of human ERG by automated whole cell electrophysiology.
Data set [17] is described as follows: Apparent permeability across basolateral to apical side in human Caco2 cells at pH 7.4. As to conditions: Caco-2, pH 7.4.

≈ marks a conversion by molar mass, not a printed value.

Serine/threonine-protein kinase ATR, sequence (Q13535 whole entry): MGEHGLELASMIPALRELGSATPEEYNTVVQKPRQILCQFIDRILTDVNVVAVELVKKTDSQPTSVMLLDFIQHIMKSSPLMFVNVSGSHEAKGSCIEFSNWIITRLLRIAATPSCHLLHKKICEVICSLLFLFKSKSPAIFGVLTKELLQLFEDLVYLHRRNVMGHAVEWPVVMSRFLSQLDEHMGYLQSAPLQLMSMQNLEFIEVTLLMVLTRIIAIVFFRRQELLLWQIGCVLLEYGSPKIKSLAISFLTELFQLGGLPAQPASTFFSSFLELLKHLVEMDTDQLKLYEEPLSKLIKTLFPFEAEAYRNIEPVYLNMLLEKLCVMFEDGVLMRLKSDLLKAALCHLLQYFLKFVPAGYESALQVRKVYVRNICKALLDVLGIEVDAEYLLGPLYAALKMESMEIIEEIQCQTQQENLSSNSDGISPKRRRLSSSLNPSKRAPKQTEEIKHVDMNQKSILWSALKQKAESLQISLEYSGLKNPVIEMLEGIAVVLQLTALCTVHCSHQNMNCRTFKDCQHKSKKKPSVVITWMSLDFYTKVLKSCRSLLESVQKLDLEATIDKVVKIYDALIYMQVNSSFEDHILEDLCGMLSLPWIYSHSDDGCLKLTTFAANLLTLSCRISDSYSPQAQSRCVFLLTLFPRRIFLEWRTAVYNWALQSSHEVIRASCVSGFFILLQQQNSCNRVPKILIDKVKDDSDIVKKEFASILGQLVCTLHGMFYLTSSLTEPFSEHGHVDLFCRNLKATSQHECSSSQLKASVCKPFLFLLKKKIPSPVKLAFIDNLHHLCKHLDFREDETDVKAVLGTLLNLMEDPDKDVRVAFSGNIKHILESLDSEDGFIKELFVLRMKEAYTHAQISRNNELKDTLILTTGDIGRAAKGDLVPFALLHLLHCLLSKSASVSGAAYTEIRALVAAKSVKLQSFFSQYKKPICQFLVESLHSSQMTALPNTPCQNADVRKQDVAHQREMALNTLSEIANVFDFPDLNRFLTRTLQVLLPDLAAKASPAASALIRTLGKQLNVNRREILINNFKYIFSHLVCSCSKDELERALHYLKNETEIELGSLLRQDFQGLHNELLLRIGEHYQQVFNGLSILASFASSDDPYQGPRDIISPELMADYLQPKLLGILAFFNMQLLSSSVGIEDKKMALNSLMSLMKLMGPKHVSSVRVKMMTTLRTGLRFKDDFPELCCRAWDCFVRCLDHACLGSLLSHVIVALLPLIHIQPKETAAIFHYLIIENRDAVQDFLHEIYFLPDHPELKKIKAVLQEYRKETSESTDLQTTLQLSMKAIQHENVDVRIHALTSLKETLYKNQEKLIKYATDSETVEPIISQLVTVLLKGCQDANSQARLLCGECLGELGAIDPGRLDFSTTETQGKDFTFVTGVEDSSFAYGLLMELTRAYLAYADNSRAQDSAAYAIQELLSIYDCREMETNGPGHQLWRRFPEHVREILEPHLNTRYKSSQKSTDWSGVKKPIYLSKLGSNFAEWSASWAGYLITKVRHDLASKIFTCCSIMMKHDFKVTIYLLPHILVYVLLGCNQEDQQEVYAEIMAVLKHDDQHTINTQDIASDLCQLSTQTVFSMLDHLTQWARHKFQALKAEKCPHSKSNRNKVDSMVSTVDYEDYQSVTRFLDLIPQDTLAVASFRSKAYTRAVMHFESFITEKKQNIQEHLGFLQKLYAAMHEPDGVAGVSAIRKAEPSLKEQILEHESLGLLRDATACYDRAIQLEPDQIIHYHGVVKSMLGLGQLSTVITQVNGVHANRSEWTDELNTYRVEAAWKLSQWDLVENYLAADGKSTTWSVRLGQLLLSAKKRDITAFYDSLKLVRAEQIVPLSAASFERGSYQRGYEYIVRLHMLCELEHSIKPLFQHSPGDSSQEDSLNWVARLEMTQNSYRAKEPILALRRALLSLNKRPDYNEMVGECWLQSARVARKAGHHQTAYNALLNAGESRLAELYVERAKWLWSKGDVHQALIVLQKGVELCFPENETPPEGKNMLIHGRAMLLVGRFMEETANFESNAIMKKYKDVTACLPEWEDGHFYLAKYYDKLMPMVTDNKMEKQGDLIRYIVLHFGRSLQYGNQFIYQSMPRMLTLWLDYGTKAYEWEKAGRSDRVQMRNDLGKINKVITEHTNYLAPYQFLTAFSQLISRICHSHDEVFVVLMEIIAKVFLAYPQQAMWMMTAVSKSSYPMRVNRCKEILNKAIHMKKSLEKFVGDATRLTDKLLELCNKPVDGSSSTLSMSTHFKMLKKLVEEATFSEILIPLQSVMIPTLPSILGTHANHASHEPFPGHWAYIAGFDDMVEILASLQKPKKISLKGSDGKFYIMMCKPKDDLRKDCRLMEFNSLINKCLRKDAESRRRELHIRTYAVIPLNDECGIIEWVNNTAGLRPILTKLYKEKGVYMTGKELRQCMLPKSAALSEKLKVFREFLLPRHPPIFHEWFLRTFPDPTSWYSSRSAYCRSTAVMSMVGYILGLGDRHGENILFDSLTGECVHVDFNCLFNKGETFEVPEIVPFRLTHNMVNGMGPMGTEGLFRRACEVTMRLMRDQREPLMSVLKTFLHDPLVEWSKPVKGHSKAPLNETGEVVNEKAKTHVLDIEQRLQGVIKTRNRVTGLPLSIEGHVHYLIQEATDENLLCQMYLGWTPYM
Phosphatidylinositol 4,5-bisphosphate 3-kinase catalytic subunit alpha isoform, sequence (P42336 whole entry, canonical isoform): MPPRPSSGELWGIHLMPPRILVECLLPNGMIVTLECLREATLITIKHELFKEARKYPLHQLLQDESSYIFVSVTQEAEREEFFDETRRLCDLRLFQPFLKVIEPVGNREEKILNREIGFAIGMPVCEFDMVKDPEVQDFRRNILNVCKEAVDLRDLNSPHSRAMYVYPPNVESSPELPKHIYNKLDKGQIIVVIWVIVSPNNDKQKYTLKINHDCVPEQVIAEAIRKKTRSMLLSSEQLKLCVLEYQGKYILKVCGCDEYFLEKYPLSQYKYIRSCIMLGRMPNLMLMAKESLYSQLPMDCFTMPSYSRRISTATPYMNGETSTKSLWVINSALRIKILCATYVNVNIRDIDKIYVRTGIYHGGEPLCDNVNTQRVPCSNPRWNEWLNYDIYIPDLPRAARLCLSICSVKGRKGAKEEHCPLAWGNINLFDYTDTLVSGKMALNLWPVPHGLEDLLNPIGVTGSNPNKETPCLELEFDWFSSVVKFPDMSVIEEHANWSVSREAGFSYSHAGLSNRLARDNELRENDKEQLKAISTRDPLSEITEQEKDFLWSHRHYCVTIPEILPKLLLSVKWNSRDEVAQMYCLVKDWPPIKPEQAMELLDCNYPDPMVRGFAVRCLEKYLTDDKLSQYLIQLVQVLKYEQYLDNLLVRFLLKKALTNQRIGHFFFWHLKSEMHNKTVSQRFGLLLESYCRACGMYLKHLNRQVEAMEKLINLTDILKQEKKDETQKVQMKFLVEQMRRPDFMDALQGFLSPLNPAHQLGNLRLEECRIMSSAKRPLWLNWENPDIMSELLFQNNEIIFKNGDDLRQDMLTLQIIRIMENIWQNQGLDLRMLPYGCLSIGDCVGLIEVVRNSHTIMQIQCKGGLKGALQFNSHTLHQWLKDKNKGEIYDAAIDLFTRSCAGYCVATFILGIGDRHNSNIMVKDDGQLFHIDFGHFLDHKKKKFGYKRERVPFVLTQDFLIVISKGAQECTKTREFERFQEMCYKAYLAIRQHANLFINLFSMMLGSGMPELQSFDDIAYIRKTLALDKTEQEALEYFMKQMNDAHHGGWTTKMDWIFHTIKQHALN
Cytochrome P450 3A4, sequence (P08684 whole entry): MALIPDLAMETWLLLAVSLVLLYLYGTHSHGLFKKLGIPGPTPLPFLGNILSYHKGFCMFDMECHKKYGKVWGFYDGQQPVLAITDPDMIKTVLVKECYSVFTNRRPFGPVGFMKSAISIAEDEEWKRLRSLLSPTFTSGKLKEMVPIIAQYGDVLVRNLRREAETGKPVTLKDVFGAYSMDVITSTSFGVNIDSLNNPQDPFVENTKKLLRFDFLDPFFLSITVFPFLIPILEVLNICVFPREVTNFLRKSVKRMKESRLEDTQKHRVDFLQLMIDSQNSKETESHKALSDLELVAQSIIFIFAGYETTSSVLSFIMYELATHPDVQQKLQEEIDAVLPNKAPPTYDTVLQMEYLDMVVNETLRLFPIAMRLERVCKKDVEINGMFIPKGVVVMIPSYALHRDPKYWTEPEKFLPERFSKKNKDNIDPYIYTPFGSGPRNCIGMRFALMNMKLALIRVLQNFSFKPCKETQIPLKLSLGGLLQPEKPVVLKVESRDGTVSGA

`[2H][C@@]1(C)Cn2ncc(C3CCN(S(C)(=O)=O)CC3)c2CN1c1cc(Cl)nc2[nH]ccc12`: in [1], the Stability entry is listed as “Stable”.

With `CN(C)S(=O)(=O)c1ccc(-c2cnn3c2CN(c2ccnc4[nH]ccc24)CC3)cc1`, the solubility (thermodynamic) in data set [2] is 3 µM (≈ 1.27 µg/mL). Moreover, the results for the IC50 in [3] and in [4] were 1100 nM and 1 nM, respectively.

Regarding `C[C@@H]1Cn2ncc(-c3ccc(S(C)(=O)=O)cc3)c2CN1c1ccnc2[nH]ccc12`, the IC50 in [5] amounted to 140 nM; in data set [6], 1100 nM; in data set [7] it was 130 nM; in data set [4] it was 0.3 nM.

Take `C[C@@H]1Cn2ncc(C3CCN(S(C)(=O)=O)CC3)c2CN1c1ccnc(N)c1`: the “inhibition (INH)” value in data set [8] is listed as “Active”. Moreover, the midpoint of inhibition in data set [4], the IC50, lay at 440 nM.

Turning to `COc1ccc(-c2ccc3ncc(-c4ccc(C(N)=O)cc4)n3n2)cc1OC`, the IC50 in data set [3] came to 9 nM; in data set [4] it was 26 nM.

With `C[C@@H]1Cc2ncn(C3CCN(S(C)(=O)=O)CC3)c2CN1c1ccnc2[nH]ccc12`, in [8], the Ratio was 0.001 µL/min/pmol. The IC50 in data set [4] amounted to 41 nM.

Consider `C[C@@H]1Cn2ncc(-c3ccc(S(=O)(=O)N(C)C)cc3)c2CN1c1ccnc2[nH]ccc12`, for which, in [2], the thermodynamic solubility was found to be 188 µM (≈ 82.1 µg/mL). In addition, the values for the IC50 in data set [3], in data set [9] and in [4] were greater than 10000 nM, 123 nM and 0.5 nM, respectively.

Compound `C[C@@H]1Cn2ncc(C3CCN(S(C)(=O)=O)CC3)c2CN1c1cc(Cl)nc2[nH]ccc12` showed a half-life in [10] of 51.6 min. Moreover, the half-maximal inhibitory concentration (IC50) stood at 1600 nM in data set [5]; 4400 nM in data set [6]; 4300 nM in data set [7]; 12500 nM in data set [16]; 0.4 nM in [4]. In addition, the Papp A→B in data set [11] was found to be 18 ×10⁻⁶ cm/s. Besides, in data set [2], the thermodynamic solubility is 37 µM (≈ 16.6 µg/mL). This compound came in with a clearance in data set [12] of 57 mL/min/kg. For the same compound, the logD in [13] worked out at 3.4. For the same compound, the Vd in data set [14] was determined as 3.3 L/kg. The bioavailability in data set [15] worked out at 64%. Besides, in [17], the Papp B→A amounted to 30 ×10⁻⁶ cm/s.

`[2H]C1([2H])c2c(C3CCN(S(C)(=O)=O)CC3)cnn2C[C@@]([2H])(C)N1c1cc(Cl)nc2[nH]ccc12`: in [1], the Stability entry is “Unstable”.

As for `CN(C)S(=O)(=O)c1ccc(-c2cnc3ccc(-c4ccnc5[nH]ccc45)nn23)cc1`, the IC50 in data set [3] turned out to be 40 nM; in [9], 44 nM; in [4] it was 0.5 nM.

Take `C[C@@H]1Cn2ncc(C3CCN(S(C)(=O)=O)CC3)c2CN1c1ccnc2[nH]cnc12`: the “inhibition (INH)” value in [8] is recorded as “Active”. The compound also showed an IC50 in data set [4] of 2 nM.

Take `C[C@@H]1Cn2ncc(C3CCN(S(C)(=O)=O)CC3)c2CN1c1ccnc2[nH]ccc12`: the IC50 in data set [5] is 6500 nM; in [6] it was greater than 2300 nM; in [7] it was 14000 nM; in data set [4] it was 1 nM. The Papp A→B in data set [11] was found to be 10 ×10⁻⁶ cm/s. The compound also came in with a solubility (thermodynamic) in data set [2] of 965 µM (≈ 400 µg/mL). Moreover, in data set [13], the logD is 2.4. Moreover, the Papp B→A in data set [17] was found to be 44 ×10⁻⁶ cm/s.

In the case of `C[C@@H]1Cn2ncc(C3CCN(S(C)(=O)=O)CC3)c2CN1c1ccnc2[nH]ncc12`, the “inhibition (INH)” value in data set [8] is on record as “Not Active”. Moreover, in [4], 29 nM corresponded to half-maximal inhibition (IC50).

Take `C[C@@H]1Cn2ncc(C3CCN(S(C)(=O)=O)CC3)c2C(=O)N1c1ccnc2[nH]ccc12`: the TDI entry in data set [8] is reported as “Not Active”. This compound also had an IC50 in [4] of 64 nM.

Take `C[C@@H]1[C@@H](C)n2ncc(C3CCN(S(C)(=O)=O)CC3)c2CN1c1ccnc2[nH]ccc12`: in [8], the Ratio amounted to 0.004 µL/min/pmol. Moreover, in data set [4], the IC50 came out at 2100 nM.

`CC1(C)Cn2ncc(C3CCN(S(C)(=O)=O)CC3)c2CN1c1cc(Cl)nc2[nH]ccc12`: in data set [8], the Ratio stood at 0.023 µL/min/pmol. The IC50 in data set [4] is 6200 nM.

Consider `[2H]C1([2H])c2c(C3CCN(S(C)(=O)=O)CC3)cnn2C[C@@H](C)N1c1cc(Cl)nc2[nH]ccc12`, for which the Stability entry in data set [1] was “Unstable”.

By thermodynamic solubility is commonly meant solubility found after equilibrating the solid with the medium. For orientation: IC50 means the concentration at which inhibition is half-maximal. In general, half-life refers to how long it takes for the measured level to halve. The low end stands for fast loss, the high end for slow loss. In general, Papp A→B refers to how fast a substance crosses the layer from the apical side. A word on the clearance: it is the rate of elimination divided by the concentration. Low readings indicate inefficient removal, high ones efficient removal. Usually logD stands for the decadic logarithm of the distribution of all forms, ionised or not, between an organic phase and buffer at a given pH. Read a low logD as a more hydrophilic compound. By bioavailability is commonly meant dose-corrected exposure relative to a reference, in per cent. The term Papp B→A denotes how fast a substance crosses the layer from the basolateral side.
